ChEMBL document CHEMBL5058577, “EUbOPEN Chemogenomics Library 2 (Multiplex)” (2022)

Test system: U2OS
Assay: Multiplex assay against U2OS
Format: toxicity, cell-based
Conditions: human
Procedure, shortened: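 With compound added, live cells were imaged on a CQ1 microscope at 37°C and 5% CO2; staining with Hoechst33342, BioTracker Green Microtubule Cytoskeleton Dye, MitoTracker Red and Annexin V Alexa Fluor 680 had been done at seeding. The CellPathfinder machine-learning gating scheme split cells into Hoechst high-intensity objects or normal cells, normal cells into healthy, pyknosed or fragmented nuclei, and pyknosed cells into mitotic or apoptotic. The tubulin, mitochondrial-mass and membrane-permeability phenotypes are per cents of healthy-nucleus cells.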

[1] = 12 h, 1 µM, compound concentration 1 uM, replicate 1
[2] = 12 h, 1 µM, compound concentration 1 uM, replicate 2
[3] = 12 h, 10 µM, compound concentration 10 uM, replicate 1
[4] = 12 h, 10 µM, compound concentration 10 uM, replicate 2
[5] = 24 h, 1 µM, compound concentration 1 uM, replicate 1
[6] = 24 h, 1 µM, compound concentration 1 uM, replicate 2
[7] = 24 h, 10 µM, compound concentration 10 uM, replicate 1
[8] = 24 h, 10 µM, compound concentration 10 uM, replicate 2
[9] = 48 h, 1 µM, compound concentration 1 uM, replicate 1
[10] = 48 h, 1 µM, compound concentration 1 uM, replicate 2
[11] = 48 h, 10 µM, compound concentration 10 uM, replicate 1
[12] = 48 h, 10 µM, compound concentration 10 uM, replicate 2

Cc1cc(NC(=O)NCCN2CCC(O)(Cc3ccccc3)CC2)c2ccccc2n1 [PALOSURAN]
Population Apoptotic (%) [1]: 80% | Population Fragmented Nuclei (%) [1]: 27% | Population Healthy Nuclei (%) [1]: 65% | Population Hoechst High Intensity Objects (%) [1]: 1% | Population Membrane Permeable-Phenotype (%) [1]: 4% | Population Mitochondria Different-Phenotype (%) [1]: 2% | Population Mitotic Cells (%) [1]: 20% | Population Normal (%) [1]: 98% | Population Pyknosed Nuclei (%) [1]: 6% | Population Tubulin-Different-Phenotype (%) [1]: 1% | Total Cell Count [1]: 220 | Population Apoptotic (%) [2]: 71% | Population Fragmented Nuclei (%) [2]: 19% | Population Healthy Nuclei (%) [2]: 71% | Population Hoechst High Intensity Objects (%) [2]: 0% | Population Membrane Permeable-Phenotype (%) [2]: 2% | Population Mitochondria Different-Phenotype (%) [2]: 0% | Population Mitotic Cells (%) [2]: 28% | Population Normal (%) [2]: 100% | Population Pyknosed Nuclei (%) [2]: 9% | Total Cell Count [2]: 145 | Population Apoptotic (%) [3]: 72% | Population Fragmented Nuclei (%) [3]: 30% | Population Healthy Nuclei (%) [3]: 59% | Population Hoechst High Intensity Objects (%) [3]: 3% | Population Membrane Permeable-Phenotype (%) [3]: 6% | Population Mitochondria Different-Phenotype (%) [3]: 1% | Population Mitotic Cells (%) [3]: 28% | Population Normal (%) [3]: 96% | Population Pyknosed Nuclei (%) [3]: 9% | Population Tubulin-Different-Phenotype (%) [3]: 1% | Total Cell Count [3]: 266 | Population Apoptotic (%) [4]: 66% | Population Fragmented Nuclei (%) [4]: 17% | Population Healthy Nuclei (%) [4]: 70% | Population Membrane Permeable-Phenotype (%) [4]: 12% | Population Mitochondria Different-Phenotype (%) [4]: 2% | Population Mitotic Cells (%) [4]: 33% | Population Pyknosed Nuclei (%) [4]: 11% | Population Tubulin-Different-Phenotype (%) [4]: 8% | Total Cell Count [4]: 107 | Population Apoptotic (%) [5]: 94% | Population Fragmented Nuclei (%) [5]: 26% | Population Healthy Nuclei (%) [5]: 66% | Population Hoechst High Intensity Objects (%) [5]: 1% | Population Membrane Permeable-Phenotype (%) [5]: 3% | Population Mitochondria Different-Phenotype (%) [5]: 3% | Population Mitotic Cells (%) [5]: 5% | Population Normal (%) [5]: 98% | Population Pyknosed Nuclei (%) [5]: 6% | Population Tubulin-Different-Phenotype (%) [5]: 2% | Total Cell Count [5]: 276 | Population Apoptotic (%) [6]: 66% | Population Fragmented Nuclei (%) [6]: 17% | Population Healthy Nuclei (%) [6]: 74% | Population Membrane Permeable-Phenotype (%) [6]: 7% | Population Mitochondria Different-Phenotype (%) [6]: 7% | Population Mitotic Cells (%) [6]: 33% | Population Pyknosed Nuclei (%) [6]: 8% | Population Tubulin-Different-Phenotype (%) [6]: 3% | Total Cell Count [6]: 173 | Population Apoptotic (%) [7]: 92% | Population Fragmented Nuclei (%) [7]: 26% | Population Healthy Nuclei (%) [7]: 65% | Population Hoechst High Intensity Objects (%) [7]: 3% | Population Membrane Permeable-Phenotype (%) [7]: 4% | Population Mitochondria Different-Phenotype (%) [7]: 0% | Population Mitotic Cells (%) [7]: 8% | Population Normal (%) [7]: 96% | Population Pyknosed Nuclei (%) [7]: 8% | Population Tubulin-Different-Phenotype (%) [7]: 2% | Total Cell Count [7]: 297 | Population Apoptotic (%) [8]: 75% | Population Fragmented Nuclei (%) [8]: 19% | Population Healthy Nuclei (%) [8]: 74% | Population Membrane Permeable-Phenotype (%) [8]: 11% | Population Mitochondria Different-Phenotype (%) [8]: 1% | Population Mitotic Cells (%) [8]: 25% | Population Pyknosed Nuclei (%) [8]: 6% | Population Tubulin-Different-Phenotype (%) [8]: 5% | Total Cell Count [8]: 129 | Population Apoptotic (%) [9]: 96% | Population Fragmented Nuclei (%) [9]: 25% | Population Healthy Nuclei (%) [9]: 68% | Population Hoechst High Intensity Objects (%) [9]: 1% | Population Membrane Permeable-Phenotype (%) [9]: 5% | Population Mitochondria Different-Phenotype (%) [9]: 3% | Population Mitotic Cells (%) [9]: 3% | Population Normal (%) [9]: 98% | Population Pyknosed Nuclei (%) [9]: 6% | Population Tubulin-Different-Phenotype (%) [9]: 3% | Total Cell Count [9]: 411 | Population Apoptotic (%) [10]: 84% | Population Fragmented Nuclei (%) [10]: 15% | Population Healthy Nuclei (%) [10]: 73% | Population Hoechst High Intensity Objects (%) [10]: 3% | Population Membrane Permeable-Phenotype (%) [10]: 7% | Population Mitochondria Different-Phenotype (%) [10]: 5% | Population Mitotic Cells (%) [10]: 16% | Population Normal (%) [10]: 97% | Population Pyknosed Nuclei (%) [10]: 11% | Population Tubulin-Different-Phenotype (%) [10]: 4% | Total Cell Count [10]: 233 | Population Apoptotic (%) [11]: 97% | Population Fragmented Nuclei (%) [11]: 20% | Population Healthy Nuclei (%) [11]: 70% | Population Hoechst High Intensity Objects (%) [11]: 1% | Population Membrane Permeable-Phenotype (%) [11]: 5% | Population Mitochondria Different-Phenotype (%) [11]: 2% | Population Mitotic Cells (%) [11]: 2% | Population Normal (%) [11]: 98% | Population Pyknosed Nuclei (%) [11]: 9% | Population Tubulin-Different-Phenotype (%) [11]: 2% | Total Cell Count [11]: 421 | Population Apoptotic (%) [12]: 89% | Population Fragmented Nuclei (%) [12]: 16% | Population Healthy Nuclei (%) [12]: 72% | Population Membrane Permeable-Phenotype (%) [12]: 7% | Population Mitochondria Different-Phenotype (%) [12]: 4% | Population Mitotic Cells (%) [12]: 10% | Population Pyknosed Nuclei (%) [12]: 10% | Population Tubulin-Different-Phenotype (%) [12]: 1% | Total Cell Count [12]: 180
